Data: ChEMBL document CHEMBL4411287, “Discovery and optimization of a series of 3-substituted indazole derivatives as multi-target kinase inhibitors for the treatment of lung squamous cell carcinoma” (Eur J Med Chem, 2019)
Active and inactive are the calls of the source. The rule behind the calls is not given here.

Tests used:
[1] = biological target: Tyrosine-protein kinase receptor UFO (Homo sapiens) (UniProt P30530); assay: Inhibition of AXL (unknown origin) at 10 nM relative to control
SNU-16 = assay: Antiproliferative activity against FGFR2 amplified human SNU16 cells after 72 hrs by CCK8 assay; assay type: functional, cell-based; conditions: SNU-16, 72 h
Method in brief: (§1)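 Cells seeded at low density in growth medium and compounds added the next day. Incubated 72 h, then proliferation read by sulforhodamine B, MTT or CCK-8. IC50 obtained by four-parameter concentration-response curve fitting.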

NCI-H2286 = assay: Antiproliferative activity against human NCI-H2286 cells after 72 hrs by CCK8 assay; conditions: NCI-H2286, 72 h
[2] = biological target: Platelet-derived growth factor receptor beta (Homo sapiens) (UniProt P09619); assay: Inhibition of PDGFR-beta (unknown origin) at 100 nM relative to control
Method in brief: (§2)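 Purified recombinant kinase domains run in ELISA on precoated poly(Glu,Tyr) 4:1 (20 µg/mL) with 10 µM ATP in 50 mM HEPES pH 7.4, 50 mM MgCl2, 0.5 mM MnCl2, 0.2 mM Na3VO4, 1 mM DTT; 1% DMSO control; 60 min at 37 °C. Phosphotyrosine read by PY99 antibody, HRP anti-mouse IgG, OPD/H2O2 at 490 nm; inhibition = [1−A490/A490control]×100%; two separate experiments.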

[3] = test system: T1, Discoidin domain-containing receptor 2 (Homo sapiens), Q16832 [I638F]; assay: Inhibition of DDR2 I638F mutant in human NCI-H2286 cells assessed as decrease in ERK phosphorylation at […] after 2 hrs by Western blot analysis; assay type: cell-based
T1 sequence (whole entry): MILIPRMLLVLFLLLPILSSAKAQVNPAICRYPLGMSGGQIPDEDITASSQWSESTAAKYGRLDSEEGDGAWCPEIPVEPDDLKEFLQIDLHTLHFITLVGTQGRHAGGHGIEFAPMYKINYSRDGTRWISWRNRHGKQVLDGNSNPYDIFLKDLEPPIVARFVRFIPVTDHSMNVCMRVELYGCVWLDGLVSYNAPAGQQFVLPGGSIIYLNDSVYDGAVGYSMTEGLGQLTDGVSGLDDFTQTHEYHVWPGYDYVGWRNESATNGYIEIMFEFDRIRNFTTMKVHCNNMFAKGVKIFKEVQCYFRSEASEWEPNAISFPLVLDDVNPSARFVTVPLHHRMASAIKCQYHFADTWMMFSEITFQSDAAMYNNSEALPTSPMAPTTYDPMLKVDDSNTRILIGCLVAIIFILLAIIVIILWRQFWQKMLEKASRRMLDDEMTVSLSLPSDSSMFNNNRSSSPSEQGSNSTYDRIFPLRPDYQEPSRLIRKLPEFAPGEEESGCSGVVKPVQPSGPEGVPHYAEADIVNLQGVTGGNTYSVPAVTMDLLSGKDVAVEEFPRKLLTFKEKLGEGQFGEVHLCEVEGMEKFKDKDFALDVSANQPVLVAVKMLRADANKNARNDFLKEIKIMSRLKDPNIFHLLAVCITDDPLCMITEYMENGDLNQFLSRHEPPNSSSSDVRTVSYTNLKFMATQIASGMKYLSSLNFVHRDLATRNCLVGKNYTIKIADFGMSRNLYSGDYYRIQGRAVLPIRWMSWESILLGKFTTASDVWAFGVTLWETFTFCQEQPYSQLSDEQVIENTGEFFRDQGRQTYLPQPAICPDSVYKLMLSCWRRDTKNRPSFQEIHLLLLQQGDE
Method in brief: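 NCI-H2286 cells exposed to compound for 2 h at 37 °C and lysed in SDS sample buffer. Lysates run on 10% SDS-PAGE and blotted to nitrocellulose. Membranes probed for phospho- and total DDR2, ERK and Akt, with GAPDH as loading control, and detected by HRP secondary antibody and enhanced chemiluminescence.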

[4] = MRT in ICR(CD-1) mouse at 10 mg/kg, po administered via gavage by triple quadrupole mass spectrometric analysis; assay type: ADME, organism-based; conditions: in vivo
Method in brief: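 Dosed by gavage at 1 mg/mL in 1% Tween80/water to male ICR mice, 18-22 g, n=3. Blood taken at 0.25, 0.5, 1, 2, 4, 8 and 24 h. Plasma precipitated with methanol:acetonitrile (1:1) containing internal standard, then UPLC-MS/MS on a C18 column with an ammonium acetate/formic acid–acetonitrile gradient. Tmax read directly from the data; MRT calculated per animal from concentration–time curves.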

[5] = biological target: Platelet-derived growth factor receptor beta (Homo sapiens) (UniProt P09619); assay: Inhibition of PDGFR-beta (unknown origin) at 1000 nM relative to control
Method in brief: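 ELISA with purified recombinant kinase on plates precoated with poly(Glu,Tyr) 4:1 at 20 µg/mL. ATP 10 µM in HEPES pH 7.4 buffer with MgCl2, MnCl2, Na3VO4 and DTT. Run 60 min at 37 °C. Detected with anti-phosphotyrosine PY99, HRP secondary antibody and o-phenylenediamine, read at 490 nm. Inhibition % = [1 − A490/A490 control]×100. 1% DMSO as negative control.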

[6] = biological target: Fibroblast growth factor receptor 4 (Homo sapiens) (UniProt P22455); assay: Inhibition of FGFR4 (unknown origin) at 1000 nM relative to control; method in brief: as §2
[7] = biological target: Insulin-like growth factor 1 receptor (Homo sapiens) (UniProt P08069); assay: Inhibition of IGF1R (unknown origin) at 1000 nM relative to control; method in brief: as §2
[8] = biological target: Mitogen-activated protein kinase 3 (Homo sapiens) (UniProt P27361); assay: Inhibition of ERK1 (unknown origin) at 100 nM relative to control
[9] = biological target: Receptor tyrosine-protein kinase erbB-4 (Homo sapiens) (UniProt Q15303); assay: Inhibition of ErbB4 (unknown origin) at 1000 nM relative to control; method in brief: as §2
[10] = biological target: Tyrosine-protein kinase receptor UFO (Homo sapiens) (UniProt P30530); assay: Inhibition of AXL (unknown origin) at 1000 nM relative to control
KG-1 = assay: Antiproliferative activity against FGFR1 fused human KG1 cells after 72 hrs by CCK8 assay; assay type: functional, cell-based; conditions: KG-1, 72 h; method in brief: as §1
NCI-H1581 [11] = assay: Antitumor activity against human NCI-H1581 cells xenografted in nude mouse assessed as tumor growth inhibition at 20 mg/kg, po qd for 7 to 10 days relative to control; assay type: functional; conditions: read-out: TGI
Method in brief: (§3)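 Female nude mice, 4-6 weeks old. NCI-H1581 cells (5×10^6 in 200 µL) injected s.c., grown to 700-800 mm³, then 1-mm³ fragments implanted s.c. by trocar. At 100-150 mm³ animals were randomized (vehicle n=12, treated n=6) and dosed orally once daily for 7 days. Tumours measured twice weekly, volume = length×width²/2. TGI calculated from change in tumour volume versus vehicle on the final day, with Student's t-test.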

NCI-H1581 [12] = assay: Antitumor activity against human NCI-H1581 cells xenografted in nude mouse assessed as tumor growth inhibition at 10 mg/kg, po qd for 7 to 10 days relative to control; assay type: functional; conditions: read-out: TGI; method in brief: as §3
[13] = biological target: Fibroblast growth factor receptor 3 (Homo sapiens) (UniProt P22607); assay: Inhibition of FGFR3 (unknown origin) at 1000 nM relative to control; method in brief: as §2
[14] = biological target: Receptor tyrosine-protein kinase erbB-2 (Homo sapiens) (UniProt P04626); assay: Inhibition of ErbB2 (unknown origin) at 10 nM relative to control; method in brief: as §2
Chain of Receptor tyrosine-protein kinase erbB-2 (Homo sapiens) (P04626 whole entry): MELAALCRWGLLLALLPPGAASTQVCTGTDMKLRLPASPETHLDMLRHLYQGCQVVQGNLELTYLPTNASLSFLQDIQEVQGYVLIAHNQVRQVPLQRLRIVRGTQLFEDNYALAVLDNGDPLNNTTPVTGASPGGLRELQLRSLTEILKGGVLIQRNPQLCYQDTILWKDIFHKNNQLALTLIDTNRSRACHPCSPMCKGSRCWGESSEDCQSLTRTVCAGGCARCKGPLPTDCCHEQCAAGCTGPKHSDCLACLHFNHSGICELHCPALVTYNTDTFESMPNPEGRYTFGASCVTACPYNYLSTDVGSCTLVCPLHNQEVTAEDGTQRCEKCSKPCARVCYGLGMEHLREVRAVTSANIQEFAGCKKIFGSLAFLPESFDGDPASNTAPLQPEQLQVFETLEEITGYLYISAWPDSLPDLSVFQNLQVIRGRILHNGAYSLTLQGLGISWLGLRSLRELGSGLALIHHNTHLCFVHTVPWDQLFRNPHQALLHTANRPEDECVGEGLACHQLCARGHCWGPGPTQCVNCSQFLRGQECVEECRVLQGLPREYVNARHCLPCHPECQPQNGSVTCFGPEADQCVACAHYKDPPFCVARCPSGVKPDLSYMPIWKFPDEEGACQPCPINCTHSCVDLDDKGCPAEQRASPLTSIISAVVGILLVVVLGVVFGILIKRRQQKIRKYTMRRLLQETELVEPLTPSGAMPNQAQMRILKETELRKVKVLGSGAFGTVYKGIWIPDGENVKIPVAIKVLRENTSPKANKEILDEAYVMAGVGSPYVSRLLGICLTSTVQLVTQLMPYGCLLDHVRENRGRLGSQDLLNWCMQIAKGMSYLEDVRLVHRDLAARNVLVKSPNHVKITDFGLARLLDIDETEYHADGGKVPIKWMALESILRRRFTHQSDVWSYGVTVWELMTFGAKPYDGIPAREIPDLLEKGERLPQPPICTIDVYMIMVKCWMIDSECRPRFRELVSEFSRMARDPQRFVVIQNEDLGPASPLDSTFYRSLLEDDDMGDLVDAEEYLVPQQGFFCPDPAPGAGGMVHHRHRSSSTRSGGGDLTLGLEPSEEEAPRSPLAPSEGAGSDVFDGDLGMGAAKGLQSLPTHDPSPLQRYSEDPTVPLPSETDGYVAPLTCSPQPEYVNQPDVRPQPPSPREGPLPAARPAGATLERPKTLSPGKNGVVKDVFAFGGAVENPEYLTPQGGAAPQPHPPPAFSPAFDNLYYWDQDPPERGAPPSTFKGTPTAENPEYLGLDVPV

Chain of Tyrosine-protein kinase receptor UFO (Homo sapiens) (P30530 whole entry, the tested form may be a part): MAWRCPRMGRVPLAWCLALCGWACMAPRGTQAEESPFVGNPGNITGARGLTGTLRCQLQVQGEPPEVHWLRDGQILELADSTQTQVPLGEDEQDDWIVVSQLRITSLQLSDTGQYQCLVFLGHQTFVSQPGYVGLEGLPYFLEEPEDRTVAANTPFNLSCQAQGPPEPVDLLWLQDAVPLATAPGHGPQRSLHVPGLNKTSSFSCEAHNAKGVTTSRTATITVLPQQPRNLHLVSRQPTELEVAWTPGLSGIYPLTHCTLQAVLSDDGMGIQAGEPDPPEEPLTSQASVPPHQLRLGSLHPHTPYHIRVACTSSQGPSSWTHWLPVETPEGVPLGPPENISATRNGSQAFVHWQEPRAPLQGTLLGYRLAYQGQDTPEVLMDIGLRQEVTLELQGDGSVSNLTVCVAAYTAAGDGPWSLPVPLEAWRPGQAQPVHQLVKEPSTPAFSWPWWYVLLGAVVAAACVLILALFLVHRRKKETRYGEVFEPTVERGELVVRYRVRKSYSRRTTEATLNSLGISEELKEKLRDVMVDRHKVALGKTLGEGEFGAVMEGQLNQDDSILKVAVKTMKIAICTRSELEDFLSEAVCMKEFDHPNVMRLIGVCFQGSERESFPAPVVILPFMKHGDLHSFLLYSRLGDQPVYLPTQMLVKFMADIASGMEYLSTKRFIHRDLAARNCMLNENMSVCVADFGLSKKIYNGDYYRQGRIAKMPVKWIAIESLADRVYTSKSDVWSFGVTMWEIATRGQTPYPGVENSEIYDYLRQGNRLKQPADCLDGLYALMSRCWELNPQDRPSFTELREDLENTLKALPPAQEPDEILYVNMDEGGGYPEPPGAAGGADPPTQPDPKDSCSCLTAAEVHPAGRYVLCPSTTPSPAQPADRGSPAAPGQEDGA
Chain of Platelet-derived growth factor receptor beta (Homo sapiens) (P09619 whole entry, the tested form may be a part): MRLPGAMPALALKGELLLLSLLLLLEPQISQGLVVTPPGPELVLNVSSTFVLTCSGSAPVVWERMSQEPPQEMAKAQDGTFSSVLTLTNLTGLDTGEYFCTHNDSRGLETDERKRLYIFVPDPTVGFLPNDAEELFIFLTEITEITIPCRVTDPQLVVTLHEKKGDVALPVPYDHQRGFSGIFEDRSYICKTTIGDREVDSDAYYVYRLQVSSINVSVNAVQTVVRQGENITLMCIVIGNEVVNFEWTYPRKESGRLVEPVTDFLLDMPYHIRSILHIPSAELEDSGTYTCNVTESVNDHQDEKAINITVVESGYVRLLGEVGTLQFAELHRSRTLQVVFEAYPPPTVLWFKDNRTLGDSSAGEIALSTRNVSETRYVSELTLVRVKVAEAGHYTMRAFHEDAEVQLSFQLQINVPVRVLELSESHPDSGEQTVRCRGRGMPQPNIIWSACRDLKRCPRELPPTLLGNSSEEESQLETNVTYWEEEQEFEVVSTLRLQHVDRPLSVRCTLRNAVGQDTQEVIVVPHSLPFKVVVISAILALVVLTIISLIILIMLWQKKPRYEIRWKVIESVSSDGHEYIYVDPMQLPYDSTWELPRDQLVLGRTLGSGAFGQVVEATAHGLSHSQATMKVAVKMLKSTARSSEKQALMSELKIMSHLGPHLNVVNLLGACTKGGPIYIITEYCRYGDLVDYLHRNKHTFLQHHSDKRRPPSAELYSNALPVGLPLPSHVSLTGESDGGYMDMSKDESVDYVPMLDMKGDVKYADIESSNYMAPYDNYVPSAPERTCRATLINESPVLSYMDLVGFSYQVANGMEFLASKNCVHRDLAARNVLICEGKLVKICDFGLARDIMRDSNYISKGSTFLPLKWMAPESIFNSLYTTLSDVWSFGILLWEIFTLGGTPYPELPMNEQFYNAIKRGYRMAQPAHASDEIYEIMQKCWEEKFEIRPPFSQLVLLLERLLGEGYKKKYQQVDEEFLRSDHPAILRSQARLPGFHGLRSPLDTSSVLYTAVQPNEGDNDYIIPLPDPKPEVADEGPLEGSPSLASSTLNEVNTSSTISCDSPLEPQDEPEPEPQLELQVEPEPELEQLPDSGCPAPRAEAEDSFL
Chain of Fibroblast growth factor receptor 3 (Homo sapiens) (P22607 23-806 limits assumed): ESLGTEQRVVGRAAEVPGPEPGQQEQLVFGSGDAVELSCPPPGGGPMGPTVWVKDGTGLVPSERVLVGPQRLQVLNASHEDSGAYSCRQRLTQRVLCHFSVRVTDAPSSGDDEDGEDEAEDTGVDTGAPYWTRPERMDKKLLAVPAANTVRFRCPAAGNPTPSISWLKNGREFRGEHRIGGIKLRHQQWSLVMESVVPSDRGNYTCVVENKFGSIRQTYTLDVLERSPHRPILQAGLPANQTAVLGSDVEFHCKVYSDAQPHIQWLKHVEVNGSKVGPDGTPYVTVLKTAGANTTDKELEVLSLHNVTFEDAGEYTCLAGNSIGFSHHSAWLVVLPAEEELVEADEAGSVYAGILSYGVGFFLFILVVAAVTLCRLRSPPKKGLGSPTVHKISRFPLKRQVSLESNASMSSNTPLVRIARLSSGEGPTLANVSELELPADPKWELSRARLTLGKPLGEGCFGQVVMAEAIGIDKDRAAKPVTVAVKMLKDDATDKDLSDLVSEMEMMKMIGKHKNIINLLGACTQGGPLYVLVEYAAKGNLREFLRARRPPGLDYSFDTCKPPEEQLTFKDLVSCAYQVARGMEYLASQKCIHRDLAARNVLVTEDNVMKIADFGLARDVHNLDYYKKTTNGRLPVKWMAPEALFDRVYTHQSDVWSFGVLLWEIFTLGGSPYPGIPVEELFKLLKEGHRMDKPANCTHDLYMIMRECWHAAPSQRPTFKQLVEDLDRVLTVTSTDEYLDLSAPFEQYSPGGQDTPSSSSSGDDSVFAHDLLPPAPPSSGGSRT
Chain of Mitogen-activated protein kinase 3 (Homo sapiens) (P27361 whole entry): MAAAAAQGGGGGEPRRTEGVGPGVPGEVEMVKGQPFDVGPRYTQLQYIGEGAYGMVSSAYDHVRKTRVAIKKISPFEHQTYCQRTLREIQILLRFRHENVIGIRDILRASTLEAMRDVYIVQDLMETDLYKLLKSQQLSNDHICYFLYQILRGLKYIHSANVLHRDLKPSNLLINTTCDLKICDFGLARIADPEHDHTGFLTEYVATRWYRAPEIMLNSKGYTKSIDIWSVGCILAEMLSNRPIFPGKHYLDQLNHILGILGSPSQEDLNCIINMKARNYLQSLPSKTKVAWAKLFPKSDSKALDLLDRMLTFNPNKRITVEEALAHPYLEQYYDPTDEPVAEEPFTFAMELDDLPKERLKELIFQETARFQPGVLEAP

inhibition [1]: 42%
IC50 (SNU-16): 93.4 nM
IC50 (NCI-H2286): 93 nM
inhibition [2]: 99.1%
inhibition [3]: Active
MRT [4]: 5.71 h
inhibition [5]: 100%
inhibition [6]: 72.4%
inhibition [7]: 5.5%
inhibition [8]: 0.6%
inhibition [9]: 36.9%
inhibition [10]: 99.8%
inhibition [13]: 94.2%
inhibition [14]: 8.2%
Structure (SMILES): Cc1ccc(C(=O)Nc2cccc(C(F)(F)F)c2)cc1-c1ccc2c(-c3cnn(C4CC4)c3)n[nH]c2c1
IC50 (KG-1): 108 nM
inhibition in vivo at 20 mg/kg (NCI-H1581 [11]): 98.1%
inhibition in vivo at 10 mg/kg (NCI-H1581 [12]): 59.7%
